Most compounds without a hit are left out; they make up all but 2.2% or so of the library.
PPC-1+TRAIL kill: PPC-1 cancer cell killing with TRAIL present | PPC-1 cells + TRAIL, ATPLite viability luminescence | cell killing (% activity), % at 4 µM or 5 µM | 0.41% of 220,000 active;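 active = cell killing above 50% in the first pass at 4 µM, then a duplicate retest at 5 µM averaging 50% or more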;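 note: plate controls were cells with TRAIL plus DMSO for no effect and medium-only wells lacking cells for full effect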
FLuc stim CS: affects firefly luciferase, flagging false hits in luciferase stimulation screens. P08659. ATPlite luciferase biochemical, luminescence, 10 min; 0 = ATP-free wells, 1 = DMSO control. activation factor at 10 µM. 200,000 tested, under 10 active. AID 1027;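 active = luciferase activation factor, scaled between plate controls, of at least 2 with compound at 10 µM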
Target sequence (P08659 whole entry, looked up): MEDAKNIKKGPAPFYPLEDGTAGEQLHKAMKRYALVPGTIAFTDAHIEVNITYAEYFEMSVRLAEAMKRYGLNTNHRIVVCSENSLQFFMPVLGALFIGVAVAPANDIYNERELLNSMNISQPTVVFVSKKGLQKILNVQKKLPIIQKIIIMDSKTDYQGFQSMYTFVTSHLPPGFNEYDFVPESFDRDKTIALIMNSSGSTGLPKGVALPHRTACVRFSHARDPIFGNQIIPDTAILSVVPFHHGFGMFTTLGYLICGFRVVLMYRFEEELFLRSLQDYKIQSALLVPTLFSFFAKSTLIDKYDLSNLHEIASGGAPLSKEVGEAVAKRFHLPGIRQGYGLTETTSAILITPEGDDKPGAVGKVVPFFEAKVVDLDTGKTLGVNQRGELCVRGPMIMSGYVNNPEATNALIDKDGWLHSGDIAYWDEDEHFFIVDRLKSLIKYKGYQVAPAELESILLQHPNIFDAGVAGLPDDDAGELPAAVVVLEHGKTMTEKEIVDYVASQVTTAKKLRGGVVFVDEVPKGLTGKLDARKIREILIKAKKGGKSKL
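Assay system: Luciferase/luciferin reagent mix; Medium: PBS as buffer for the ATP substrate; Dosing: test compounds dosed from 2 mM stocks in 100% DMSO; Times: 10 min, room temperature; Signal: luminescence from luciferase reaction; Read-out: luciferase activation; Controls: No-ATP low control, compound-free enzyme-plus-ATP high control.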
C8 TRAIL sens: caspase-8 TRAIL sensitization | NB7+C8 cells + TRAIL, ATPlite viability luminescence | inhibition (viability loss, TRAIL sensitization), % at 10 µM | 1% of 360,000 active;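 active = compounds causing at least 50% loss of cell viability in the single-dose screen, relative to plate controls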
HSP90 refold inh: HSP90 refolding inhibition in rabbit reticulocyte lysate | luciferase refolding luminescence, 3 h | inhibition, % at 5.6 µM | 0.91% of 290,000 active;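 active = inhibition above the screen-wide mean plus 3 SD, computed separately per campaign, cut at about 16% in these data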;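 note: 0% = DMSO wells and 100% = 60 µM geldanamycin wells; inhibitors lower the luminescence because luciferase stays unfolded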
STAT3 blocker: inhibitors of IL-6 induced STAT3 signaling | AID 862 | U3A cells, IL-6 STAT3-luciferase reporter, luminescence; host cell line lacks STAT1 | inhibition, % at 5.5 µM | 0.89% of 190,000 active;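 active = inhibition above the mean inhibition across all screened compounds plus 3 SD, cut at about 44% in these data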;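 note: 0% = DMSO only wells and 100% = 100 µM nifuroxazide control wells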
FLuc inhib CS: counter-screen for luciferase assay inhibitors: firefly luciferase inhibition | P08659 | ATPLite firefly luciferase biochemical luminescence, 10 min | inhibition, % at 10 µM | 1.5% of 200,000 active | AID 1006;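 active = inhibition above about 50% when tested at 10 µM, limit read from the data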
* hit, by the source's call; . = not tested or not shown.

SMILES	PPC-1+TRAIL kill	FLuc stim CS	C8 TRAIL sens	HSP90 refold inh	STAT3 blocker	FLuc inhib CS
Cc1cc(NC(=O)c2cc(-c3ccccc3)on2)no1	14	1	0	-6	6	-4
CCCCCOC(=O)Nc1nnc(CCCCC)s1	-1	1	9	-3	-1	-4
CC(=O)NC(C)(c1ccccc1)c1nc(-c2ccc(N(C)C)cc2)cs1 (configuration not stated)	.	.	-2	.	.	.
COc1ccccc1Nc1nc(C)cs1	15	0.9	3	-1	14	6
Cc1ccc(S(=O)(=O)NCC(=O)N(CC(=O)NCc2ccco2)Cc2ccco2)cc1	20	1	10	1	2	-2
COc1ccc(/C=C(\C#N)C(=O)OCC(=O)Nc2ccc(-c3nc4ccc(C)cc4s3)cc2)cc1	40	0.6	54*	1	42	44
CC(C)c1ccc(/C=N/NC(=O)CCNC(=O)c2ccccc2)cc1	.	.	-10	-4	.	.
CCOc1cc(C2NN=C(c3ccc(C)cc3)S2)ccc1O (configuration not stated)	18	0.8	39	-6	-4	21
O=C(Nc1nccs1)c1cc(S(=O)(=O)N2CCOCC2)ccc1Cl	60*	1	4	.	.	-1
O=C(Cc1c(F)cccc1Cl)N/N=C/c1cccnc1	.	.	0	-4	.	.
COc1ccc2cc(/C=N/NC(=O)c3ccc(CN(c4cccc(Cl)c4Cl)S(C)(=O)=O)cc3)c(Cl)nc2c1	51*	1	11	-2	20	-4
O=C(O)COc1ccccc1/C=N/NC(=O)c1ccc(F)cc1	15	0.5	9	3	2	53*
Cc1ccc(-c2nnc(-c3cccc4ccccc34)o2)cc1	.	.	53*	.	.	.
CC(C)CC(NC(=O)OCc1ccccc1)C(=O)NC(Cc1ccccc1)C(=O)CCl (configuration not stated)	.	.	90*	.	.	.
O=C(C1CCN(c2ncnc3c2nc2n3CCCCC2)CC1)N1CCCCC1	.	.	6	2	.	.
O=C(O)COn1c(-c2ccc(Cl)cc2)nc2ccc(Cl)cc21	34	0.7	17	0	-6	27
Cc1cc(C)n(-c2nnc(NC34CC5CC(CC(C5)C3)C4)nn2)n1	6	0.3	34	-5	-25	66*
O=C(NC1CC2CCC1C2)C1COc2ccccc2O1 (configuration not stated)	3	1.1	10	-2	8	-7
Cc1cccc(OCC(=O)NNC(=O)C2CCCCC2C(=O)O)c1 (configuration not stated)	32	1	-12	0	8	-1
O=C1Nc2ccccc2C1Cc1ccccc1 (configuration not stated)	-1	.	-32	0	.	.
CC(=O)c1ccc(Nc2nc3ccc(C)cc3n3cnnc23)cc1	.	.	-4	1	.	.
CCOC(=O)/C(=N/O)C1=NC(C)(C)Cc2cc(C)c(C)cc21	39	1	-14	-2	2	-5
O=C(COC(=O)Cc1ccccc1[N+](=O)[O-])NNC(=O)c1ccc([N+](=O)[O-])cc1	.	.	-1	.	.	.
Brc1ccc(-c2cn3ccccc3n2)cc1	30	.	47*	14	.	.
CCCCc1ccc(NC(=O)c2ccc(N(C)S(C)(=O)=O)cc2)cc1	17	.	53*	1	.	.
SMILES	PPC-1+TRAIL kill	FLuc stim CS	C8 TRAIL sens	HSP90 refold inh	STAT3 blocker	FLuc inhib CS
O=C(CSc1nc2ccccc2c(=O)[nH]1)Nc1ccc([N+](=O)[O-])cc1	.	.	61*	.	.	.
CC(CCc1ccccc1)NC(=O)COC(=O)c1ccc(NC(=O)CC#N)cc1 (configuration not stated)	.	.	11	9	.	.
O=C(Nc1ccc(C(=O)O)cc1)/C(=C\C=C\c1ccccc1)NC(=O)c1ccccc1Cl	.	.	54*	5	.	.
Cc1sc2ncnc(N3CCCCC3)c2c1C	14	1	19	2	13	-5
COc1ccc(C(C(=O)NC2CCCCC2)N(C(=O)CCl)c2ccc(Cl)cc2)cc1 (configuration not stated)	62*	1.1	96*	2	9	-11
CCCCOc1ccc(C(=O)Nc2ccc(OCC(=O)N3CCOCC3)cc2)cc1	.	.	70*	-1	.	.
CCOc1ccc(N(C(=O)CNC(=O)c2cccs2)C(C(=O)NCC2CCCO2)c2ccc(OC)c(OC)c2)cc1 (configuration not stated)	7	1	-8	2	-3	1
O=C(COc1ccc(Cl)cc1)Nc1cccc(-c2ccc(N3CCOCC3)nn2)c1	.	.	59*	.	.	.
C=CC(=O)N1C/C(=C/c2ccccc2)C(=O)/C(=C\c2ccccc2)C1	.	.	92*	.	.	.
Cc1[nH]n(-c2ccccc2)c(=O)c1/C=N/NC(=O)c1cccc([N+](=O)[O-])c1	7	0.5	54*	4	3	49
CN(CC(=O)Nc1ccc(C#N)cc1)Cc1ccc(Cl)cc1	-5	1.1	-3	3	1	-6
O=C(/C=C/c1ccccc1)Nc1ccc2c(c1)C(=O)NC2=O	28	0.9	50*	-4	11	12
Nc1c(C(=O)N2CCOCC2)sc2nc3c(cc12)CCCC3	.	.	57*	3	.	.
COc1ccc2c(c1)CC/C(=C\C=C\c1ccccc1OC)C2=O	12	0.5	-3	0	20	52*
CC(C)Sc1cc(Cl)nc(NC(=O)Nc2ccccc2)n1	.	.	91*	2	.	.
CC(c1ccco1)N(C(=O)c1ccccc1NS(=O)(=O)c1ccc(Cl)cc1)c1ccccn1 (configuration not stated)	32	1	2	1	-6	-4
CCOc1cc(C2C3=C(CC(C)(C)CC3=O)OC3=C2C(=O)CC(C)(C)C3)cc([N+](=O)[O-])c1O	-2	1	-6	4	9	-2
Cc1nc2c(o1)C(=O)c1ccccc1C2=Nc1ccccc1	.	.	95*	.	.	.
CCN(CC)c1ccc2c(C)c(Cl)c(=O)oc2c1	18	1	-4	-3	-3	-5
O=C(Nc1cccc(Cl)c1)Nc1ccccc1-n1ccnc1	-13	1	4	-4	-9	3
CC1(C(=O)NS(=O)(=O)c2ccc(Cl)cc2)CCN1C(=O)Cc1cccs1 (configuration not stated)	.	.	8	.	.	.
Cc1csc(=O)n1CC(=O)OCC(=O)Nc1ccc(F)c(F)c1	.	.	9	.	.	.
O=C(Cc1cccc(NC(=O)C2CCCN(C(=O)C3CCCC3)C2)c1)Nc1cccc(C(=O)N2CCOCC2)c1 (configuration not stated)	.	.	-4	.	.	.
CSc1ccc(/C=N/NC(=O)c2cccc(O)c2)cc1	54*	0.1	74*	6	47*	91*
CC(C)N=C1NN=C(c2ccc(F)cc2)CS1	14	0.4	33	3	28	58*
N/C(=N\OC(=O)c1ccc(Br)cc1)c1ccccc1	2	0.1	84*	-3	14	95*
C=CCOc1ccc(/C=N/Nc2ccccn2)cc1OC	36	0.5	27	-1	22	49

Screening results deposited in PubChem BioAssay by several laboratories.
